Measurements as given in ChEMBL document CHEMBL3232852, “Bexarotene prodrugs: targeting through cleavage by NQO1 (DT-diaphorase)” (Bioorg Med Chem Lett, 2014).

What was measured:
[1] = Activity of pig liver esterase at 100 uM after 7 mins; type: ADME, Sus scrofa
Method in brief: (§1)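 Porcine liver esterase at a final 76 µg/mL (1.3 U/mL) in tris buffer pH 7.4. Conjugates were incubated at 5 µM and monitored for ester cleavage and free bexarotene over 180 min and up to 24 h. Ethylbenzoate was the reference substrate at 100 µM.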

[2] = biological target: T1, NAD(P)H dehydrogenase [quinone] 1 (Homo sapiens, UniProt P15559); test: Prodrug conversion assessed as NQO1 (unknown origin)-mediated bexarotene formation at 5 uM by HPLC analysis in presence of NADH; type: ADME
T1 sequence (P15559 whole entry): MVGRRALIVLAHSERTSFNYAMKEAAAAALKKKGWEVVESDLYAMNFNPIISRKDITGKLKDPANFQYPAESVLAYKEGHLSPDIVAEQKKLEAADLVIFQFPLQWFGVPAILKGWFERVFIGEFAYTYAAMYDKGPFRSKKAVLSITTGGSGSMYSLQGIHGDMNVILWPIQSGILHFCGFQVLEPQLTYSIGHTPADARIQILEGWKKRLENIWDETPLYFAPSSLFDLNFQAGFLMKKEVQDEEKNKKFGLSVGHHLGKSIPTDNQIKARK
Method in brief: (§2)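 DMSO stocks were diluted 100-fold with tris buffer, and compound (5 µM) was incubated at 37 ± 1 °C with or without diaphorase (NQO1, 50 U/mL). The mix held 0.07% BSA and 300 µM NADH in tris pH 7.4. Bexarotene release was followed by RP-18 HPLC (acetonitrile/water); incubations ran up to 24 h, in triplicate.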

[3] = Activity of pig liver esterase at 5 uM after 180 mins; type: ADME, Sus scrofa; settings: 3 h; method in brief: as §1
[4] = biological target: T1, NAD(P)H dehydrogenase [quinone] 1; test: Prodrug conversion assessed as NQO1 (unknown origin)-mediated bexarotene formation at 5 uM by HPLC analysis in presence of 300 uM NADH followed by addition of NADH at 30 and 60 mins; type: ADME; settings: 1 h
Method in brief: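 Same NQO1 incubation: 5 µM compound, 37 ± 1 °C, diaphorase 50 U/mL, 0.07% BSA and 300 µM NADH in tris pH 7.4. Extra NADH was added at 30 and 60 min to test cofactor depletion. Bexarotene formation was read by RP-18 HPLC, in triplicate.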

[5] = biological target: T1, NAD(P)H dehydrogenase [quinone] 1; test: Prodrug conversion assessed as NQO1 (unknown origin)-mediated bexarotene formation at 5 uM after 4 to 24 hrs by HPLC analysis in presence of NADH; type: ADME; method in brief: as §2

Row | SMILES | Drug metabolism [2] | Drug metabolism [4] | also measured
1 | CCOC(=O)c1ccccc1 [ETHYL BENZOATE] | – | – | Drug metabolism [1]: metabolite_detected
2 | COC1=CC(=O)c2c(c(C)c(COc3ccc([N+](=O)[O-])c(C)c3)n2C)C1=O | metabolite_detected | – | –
3 | C=C(c1ccc(C(=O)OCc2cn(C)c3c2C(=O)C(OC)=CC3=O)cc1)c1cc2c(cc1C)C(C)(C)CCC2(C)C | metabolite_detected | metabolite_notdetected | –
4 | C=C(c1ccc(C(=O)OCc2c3c(n(C)c2C)C(=O)C(C)=C(OC)C3=O)cc1)c1cc2c(cc1C)C(C)(C)CCC2(C)C | metabolite_detected | metabolite_notdetected | –
5 | COC1=CC(=O)c2c(c(COc3ccc([N+](=O)[O-])c(C)c3)c(C)n2C)C1=O | metabolite_detected | – | –

Further lines, with some results ahead:

Row | Drug metabolism [2] | Drug metabolism [4] | SMILES | also measured
6 | – | metabolite_notdetected | C=C(c1ccc(C(=O)OCc2c3c(n(C)c2C)C(=O)C=C(OC)C3=O)cc1)c1cc2c(cc1C)C(C)(C)CCC2(C)C | Drug metabolism [3]: metabolite_notdetected
7 | – | metabolite_notdetected | C=C(c1ccc(C(=O)OCc2c(C)c3c(n2C)C(=O)C=C(OC)C3=O)cc1)c1cc2c(cc1C)C(C)(C)CCC2(C)C | Drug metabolism [5]: metabolite_notdetected
